Measured values gathered from unrelated publications.
Protocols differ between the studies behind these lines.
Target: 5-hydroxytryptamine receptor 1A (HTR1A, Homo sapiens, UniProt P08908)
Residues used in one study (P08908 1-422): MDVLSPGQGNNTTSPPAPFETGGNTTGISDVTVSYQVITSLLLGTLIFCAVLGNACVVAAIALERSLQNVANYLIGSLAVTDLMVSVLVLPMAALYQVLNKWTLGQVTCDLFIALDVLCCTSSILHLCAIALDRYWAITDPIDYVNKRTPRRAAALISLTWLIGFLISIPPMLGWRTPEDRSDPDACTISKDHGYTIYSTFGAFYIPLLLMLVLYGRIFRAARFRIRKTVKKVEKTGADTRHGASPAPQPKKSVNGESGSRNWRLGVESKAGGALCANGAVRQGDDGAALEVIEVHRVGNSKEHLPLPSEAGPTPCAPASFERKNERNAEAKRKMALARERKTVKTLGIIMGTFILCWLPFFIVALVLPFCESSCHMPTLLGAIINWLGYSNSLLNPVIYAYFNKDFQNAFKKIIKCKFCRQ

SMILES | test | quantity | result
CCCCCNC(=N)N/N=C/c1c[nH]c2ccc(OC)cc12 | ligand displacement, radioligand | IC50 | 143 nM
COCCCN1CCN(c2ccccc2OC)CC1 | cell-free assay | Ki | 110 nM
CC(CCc1ccccc1)NC(C)C(O)c1ccc(O)cc1 (stereo not drawn) | calcium signal, antagonist | IC50 | 11800 nM
NCCc1c[nH]c2cc(F)ccc12 | ligand displacement, radioligand | Ki | 267 nM
CN1C[C@@H](CO)C=C2c3cccc4[nH]cc(c34)C[C@H]21 | ligand displacement, radioligand | IC50 | 2.3 nM
NCCc1c[nH]c2cccc(O)c12 | ligand displacement, radioligand | Ki | 44 nM
CC[C@@H](CO)NC(=O)[C@@H]1C=C2c3cccc4c3c(cn4C)C[C@H]2N(C)C1 | cell-free assay | Ki | 70 nM
CN(C)CCc1c[nH]c2cccc(O)c12 | ligand displacement, radioligand | Ki | 84 nM
C[C@H](N)Cn1ncc2ccc3c(c21)CCCO3 | cell-free assay, radioligand | Ki | 294 nM
